For 21 compounds, IC50 results are on record in ChEMBL document CHEMBL3352795, “Discovery of novel 1,5-benzodiazepine-2,4-dione derivatives as potential anticancer agents” (Bioorg Med Chem Lett, 2014).

Values after ≈ are worked out from the molar mass of the structure shown.

Common to all, as to assay type: functional, cell-based
One test has as its system HeLa. Put plainly: Anticancer activity against human HeLa cells assessed as growth inhibition after 48 hrs by MTT assay. In short, it runs like this:
(§1)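 Standard MTT assay on cells incubated with compound for 48 h, with 5-fluorouracil as the positive control. Results are reported as IC50.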

For another test, the system named is MCF7. Briefly: Anticancer activity against human MCF7 cells assessed as growth inhibition after 48 hrs by MTT assay. Conditions: MCF7, 48 h. Summed up:
as §1

The nature of test [1]: Anticancer activity against mouse LL/2 cells assessed as growth inhibition after 48 hrs by MTT assay. Conditions: Lewis lung carcinoma. In short, it runs like this:
as §1
On the technique in general: Formazan colour is commonly taken as a measure of viable cells.

The next test relates to A549. Briefly: Anticancer activity against human A549 cells assessed as growth inhibition after 48 hrs by MTT assay. Conditions: A549, 48 h. Summed up:
as §1

A short description of test [2]: Anticancer activity against human HCT116 cells assessed as growth inhibition after 48 hrs by MTT assay. As to conditions: HCT-116, 48 h. Summed up: as §1

For the compound `CC(C)(C(=O)NCc1ccccc1)C1C(=O)Nc2cccc(C(=O)NCc3cccc(C(F)(F)F)c3)c2NC1=O` (centres undefined), the IC50 (usually the concentration at which inhibition is half-maximal) in the test on HeLa was 8.1 µg/mL (≈ 14.7 µM); in the test on MCF7, 36.1 µg/mL (≈ 65.3 µM); in test [1], 30.5 µg/mL (≈ 55.2 µM); with A549, 80.5 µg/mL (≈ 146 µM); in test [2], 46.1 µg/mL (≈ 83.4 µM).
For `CC(C)(C(=O)NCc1ccccc1)C1C(=O)Nc2cccc(C(=O)Nc3ccccc3)c2NC1=O` (centres undefined) the same measures were 41.9 µg/mL (≈ 89 µM), 21.3 µg/mL (≈ 45.3 µM), 29.3 µg/mL (≈ 62.3 µM), 85.3 µg/mL (≈ 181 µM) and 26.6 µg/mL (≈ 56.5 µM).
Consider `CC(C)NC(=O)c1cccc2c1NC(=O)C(C(C)(C)C(=O)NCc1ccccc1)C(=O)N2` (centres undefined), for which, in the test with A549, the IC50 was greater than 100 µg/mL.
For `CC(C)(C(=O)NCc1ccccc1)C1C(=O)Nc2cccc(C(=O)Nc3ccccc3F)c2NC1=O` (centres undefined), in the test on A549, the half-maximal inhibitory concentration (IC50) stood at 96.1 µg/mL (≈ 197 µM).
Regarding `CC(C)(C(=O)NCc1ccccc1)C1C(=O)Nc2cccc(C(=O)Nc3cccc(F)c3F)c2NC1=O` (centres undefined), the IC50 in the test on HeLa was determined as 37.8 µg/mL (≈ 74.6 µM); with MCF7, 21 µg/mL (≈ 41.5 µM); in test [1], 32.9 µg/mL (≈ 65 µM); in the test on A549 it was 80.4 µg/mL (≈ 159 µM); in test [2], 25 µg/mL (≈ 49.4 µM).
In the case of `CC(C)(C(=O)NCc1ccccc1)C1C(=O)Nc2cccc(C(=O)NCc3ccccn3)c2NC1=O` (centres undefined), the IC50 with A549 was greater than 100 µg/mL.
Consider `CC(C)(C(=O)NCc1ccccc1)C1C(=O)Nc2cccc(C(=O)NCc3c(F)ccc(F)c3F)c2NC1=O` (centres undefined), for which the IC50 in the test on A549 was determined as 97.7 µg/mL (≈ 181 µM).
In the case of `Cc1ccc(CNC(=O)c2cccc3c2NC(=O)C(C(C)(C)C(=O)NCc2ccccc2)C(=O)N3)cc1Cl` (centres undefined), the IC50 was 16.7 µg/mL (≈ 31.3 µM) in the test on HeLa; 87 µg/mL (≈ 163 µM) in the test on MCF7; 58.3 µg/mL (≈ 109 µM) in test [1]; 59.4 µg/mL (≈ 111 µM) with A549; greater than 100 µg/mL in test [2].
In the case of `O=c1[nH]cc(F)c(=O)[nH]1` [FLUOROURACIL], the IC50 in the test on HeLa worked out at 5.7 µg/mL (≈ 43.8 µM); with MCF7, 12.1 µg/mL (≈ 93 µM); in test [1] it was 2.9 µg/mL (≈ 22.3 µM); in test [2] it was 4.8 µg/mL (≈ 36.9 µM).
Regarding `CC(C)(C(=O)NCc1ccccc1)C1C(=O)Nc2cccc(C(=O)Nc3ccc(F)c(F)c3F)c2NC1=O` (centres undefined), in the test with A549, the IC50 was greater than 100 µg/mL.
As for `CC(C)(C(=O)NCc1ccccc1)C1C(=O)Nc2cccc(C(=O)NCc3ccccc3)c2NC1=O` (centres undefined), the IC50 came out at 42 µg/mL (≈ 86.7 µM) in the test on HeLa; 91.2 µg/mL (≈ 188 µM) in the test with MCF7; 48.5 µg/mL (≈ 100 µM) in test [1]; 45.3 µg/mL (≈ 93.5 µM) in the test on A549; 85 µg/mL (≈ 175 µM) in test [2].
As to `CC(C)(C(=O)NCc1ccccc1)C1C(=O)Nc2cccc(C(=O)Nc3cccc(C(F)(F)F)c3)c2NC1=O` (centres undefined), the half-maximal inhibitory concentration (IC50) in the test on HeLa was 42 µg/mL (≈ 78 µM); in the test with MCF7, 10 µg/mL (≈ 18.6 µM); in test [1] it was 17.6 µg/mL (≈ 32.7 µM); in the test with A549, 27.8 µg/mL (≈ 51.6 µM); in test [2] it was 20.5 µg/mL (≈ 38.1 µM).
Regarding `CC(C)(C(=O)NCc1ccccc1)C1C(=O)Nc2cccc(C(=O)NC3CC3)c2NC1=O` (centres undefined), the IC50 in the test with A549 was greater than 100 µg/mL.
As for `CC(C)(C(=O)NCc1ccccc1)C1C(=O)Nc2cccc(C(=O)Nc3ccc(F)cc3F)c2NC1=O` (centres undefined), in the test on A549, the IC50 is greater than 100 µg/mL.
Regarding `CC(C)(C(=O)NCc1ccccc1)C1C(=O)Nc2cccc(C(=O)NCc3ccc(F)c(Cl)c3)c2NC1=O` (centres undefined), the IC50 in the test on HeLa turned out to be 21.1 µg/mL (≈ 39.3 µM); with MCF7 it was 68.2 µg/mL (≈ 127 µM); in test [1], 66.8 µg/mL (≈ 124 µM); in the test with A549, 68.1 µg/mL (≈ 127 µM); in test [2], 49.9 µg/mL (≈ 92.9 µM).
In the case of `CC(C)(C(=O)NCc1ccccc1)C1C(=O)Nc2cccc(C(=O)NCc3cc(F)ccc3F)c2NC1=O` (centres undefined), the IC50 with HeLa was 25.1 µg/mL (≈ 48.2 µM); in the test on MCF7 it was 74.8 µg/mL (≈ 144 µM); in test [1] it was 40.2 µg/mL (≈ 77.2 µM); in the test on A549 it was 43.1 µg/mL (≈ 82.8 µM); in test [2], 80.1 µg/mL (≈ 154 µM).
Regarding `Cc1ccc(CNC(=O)c2cccc3c2NC(=O)C(C(C)(C)C(=O)NCc2ccccc2)C(=O)N3)cc1` (centres undefined), the IC50 with A549 is greater than 100 µg/mL.
With `CC(C)(C(=O)NCc1ccccc1)C1C(=O)Nc2cccc(C(=O)Nc3ccc(C(F)(F)F)cc3)c2NC1=O` (centres undefined), the IC50 with A549 was greater than 100 µg/mL.
Still for that read-out and setting: to `CC(C)(C)NC(=O)c1cccc2c1NC(=O)C(C(C)(C)C(=O)NCc1ccccc1)C(=O)N2` (centres undefined) belongs greater than 100 µg/mL.
Turning to `CC(C)(C(=O)NCc1ccccc1)C1C(=O)Nc2cccc(C(=O)Nc3cc(Cl)ccc3F)c2NC1=O` (centres undefined), the IC50 stood at 35.4 µg/mL (≈ 67.7 µM) in the test with HeLa; 20.4 µg/mL (≈ 39 µM) in the test with MCF7; 19.3 µg/mL (≈ 36.9 µM) in test [1]; 63.3 µg/mL (≈ 121 µM) in the test on A549; 21.3 µg/mL (≈ 40.7 µM) in test [2].
Turning to `CC(C)(C(=O)NCc1ccccc1)C1C(=O)Nc2cccc(C(=O)Nc3cccc(Cl)c3)c2NC1=O` (centres undefined), the IC50 in the test with HeLa was found to be 24 µg/mL (≈ 47.5 µM); in the test on MCF7, 11.2 µg/mL (≈ 22.2 µM); in test [1], 17.1 µg/mL (≈ 33.9 µM); with A549 it was 56.2 µg/mL (≈ 111 µM); in test [2], 17.3 µg/mL (≈ 34.3 µM).
